Reference: PMC6217710 (Pain Medicine: The Official Journal of the American Academy …, 2018)

Columns and labels:
[1] = Plasma pharmacokinetics after single oral dose; assay type: in vivo; details: human, 150 mg
healthy male subjects [2] = experiment: Laser-evoked potentials; assay type: in vivo, human
Method in brief: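 Crossover in 24 healthy CYP2D6 extensive/intermediate-metabolizer males: 4 double-blind, double-dummy single-dose periods with 6-day washouts. Back skin got topical 1% alcoholic capsaicin under occlusion for 25 min, then two CO2-laser rekindling sessions. Each session used ≥13 80-msec laser stimuli at the fixed individual pain-threshold intensity. Vertex EEG (Cz vs right mastoid, artifacts rejected) recorded predose and hourly to 8 h. Value is the N2-P2 amplitude difference vs placebo.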

healthy male subjects [3] = details: previous data in healthy subjects; cited from earlier work
healthy male subjects [4] = experiment: Postlaser pain visual analog scale; assay type: in vivo, human; details: all subjects
Method in brief: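 Measured in the same capsaicin-pretreated back-skin sessions of the 4-period crossover (24 healthy males, double-blind, single doses, 6-day washout). Laser intensity was held at each subject's pain threshold, set on untreated skin during screening. After the laser stimuli, subjects rated pain on a 0–100 mm visual analog scale, expressed as %. Ratings were taken predose and hourly up to 8 h, compared against placebo.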

healthy male subjects [5] = experiment: Safety and tolerability; assay type: in vivo, human

## CC(C)C[C@H](CN)CC(=O)O [Pregabalin, pregabalin]
[1]
  Tmax: 1.08 h
[1]; mean Cmax, pregabalin 150 mg single oral dose
  Cmax: 3480 ng/mL
Healthy male subjects [2]; pregabalin 150 mg single dose vs placebo, all subjects (n = 24)
  Difference in LEP N2-P2 PtP amplitudes: –3.30 μV
Healthy male subjects [2]; pregabalin 150 mg, overall, all subjects
  LEP N2-P2 PtP amplitude value: 26.7 μV
Healthy male subjects [3]
  Reductions in PtP amplitudes of LEPs maintained postdose: more than six hours
  Start of reductions in PtP amplitudes of LEPs: one to two hours postadministration
Healthy male subjects [4]; pregabalin 150 mg vs placebo
  Difference in VAS pain: –9.90%
Healthy male subjects [4]; pregabalin 150 mg
  VAS pain score: 36.6%
Healthy male subjects [5]; during treatment with pregabalin 150 mg
  Subjects who reported TEAEs: 50%
Healthy male subjects [5]; pregabalin 150 mg (n = 24)
  Any TEAE: 12 (50) No. (%)
  Dizziness: 6 (25) No. (%)
  Drug-related TEAE: 12 (50) No. (%)
  Fatigue: 4 (17) No. (%)
  Headache: 0 No. (%)
  Nausea: 1 (4) No. (%)
  Serious TEAE: 0 No. (%)
  Somnolence: 1 (4) No. (%)
  Vertigo: 3 (13) No. (%)
